For 167 variants, yeast fitness results are on record in the RNAGym collection of RNA variant scans (doi:10.1126/science.aae0568).

This sample holds only a part of the variants without activity.

The chains are these.
B1: tRNA (parent)
chain: GUUCCGUUGGCGUAAUGGUAACGCGUCUCCCUCCUAAGGAGAAGACUGCGGGUUCGAGUCCCGUACGGAACG

In the data set the parent is B1. Nature of the data set: yeast fitness relative to wild type (ratio to wild type); higher = fitter; tRNA-Arg(CCU), competitive growth, 37 C, YPD. In short, it runs like this: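 The tRNA-Arg(CCU) gene variants were made by chemical synthesis with a 3% per-site mutation rate at 69 sites and inserted at the native genomic locus of Saccharomyces cerevisiae. After pooling, the strains were competed in YPD at 37°C for 24 hours in six parallel replicates. Gene amplicons from the start population and each end population were read by 100-nucleotide paired-end sequencing, and Darwinian fitness relative to wild type was taken from genotype frequency changes. Genotypes needed ≥ 100 starting reads, and estimates < 0.5 were set to 0.5.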
As for G44U A45C G50C, the yeast fitness is no more than 0.5.

As for U13A G51C, the yeast fitness is 0.58. For the variant C30G C46G C61U, the yeast fitness was no more than 0.5. In the case of C11G G23C U35G G39C G50C C66A, the yeast fitness was no more than 0.5. On to G23C G44C C46U G58A, for which the yeast fitness is no more than 0.5. On to U16C C49U A70U, for which the yeast fitness worked out at 0.745.

For C5A U47C G51A A65C, the yeast fitness is no more than 0.5. As for C4G C30G C33A, the yeast fitness was no more than 0.5. For G9C C49U the value was 0.703; for U8A G23A C30U U35C, no more than 0.5. For C5G G39A A43U the value was 0.575; for C5U G17C U26G, 0.511. To U28A A40U C62A belongs 0.943. Turning to C27G C31U U53C C66A, the yeast fitness was no more than 0.5.

On to A20C G39C A70U, for which the yeast fitness was found to be 0.521. To G10C A21U belongs 0.675; to A21C C24U A36C A57U, no more than 0.5. To U8A G58C belongs 0.764; to A14G A36G A43C A65U, no more than 0.5; to C31A U47C G67A, 0.544. For C24U C31A U54G the value was 0.75. As to C34G A37G A65G, the yeast fitness was determined as 0.966. For A45U C49U the value was 1.07; for U3A C22G C33G G51A, no more than 0.5. On to C27U C31G, for which the yeast fitness was determined as 0.713.

As for C22U A42U G51C C62U A70U, the yeast fitness was found to be 0.505.

Turning to C4A G12C A37G G38A, the yeast fitness is no more than 0.5. For G18C U47C G51A the value was no more than 0.5; for C11A C31A C61A, 0.563; for G18A C29U C31A C55U G68C, no more than 0.5. As for G23A A36G C55G, the yeast fitness stood at 0.578. For U35C U47A the value was 0.734. For C49A C60A A70C the value was no more than 0.5. For C27U C34G A37C the value was no more than 0.5. As to C30G A42G U64G, the yeast fitness was no more than 0.5.

For the variant C24G A45G G51C U54A G56C, the yeast fitness is no more than 0.5. As to C5G C34G C62A G63A, the yeast fitness is no more than 0.5.

On to A57C C62A A65C, for which the yeast fitness was no more than 0.5. Turning to G25A C30U A43G G52A, the yeast fitness came out at 0.701. To A65G A70C belongs 0.889; to A15U C24G U32C A42C A43C, no more than 0.5; to U26A C62G, 0.69.

With A21C C27G C46A C55G, the yeast fitness was no more than 0.5.

With G9C U19C C31A C55U A69C, the yeast fitness stood at 0.547.

For U3A C5A C66U, the yeast fitness is no more than 0.5.

For A20C G25C U35A A45U, the yeast fitness is no more than 0.5. C22G U47A U54A C61G: the yeast fitness is no more than 0.5. C5G A45C C46U: the yeast fitness was found to be 0.643. Take G38C A69U: the yeast fitness was found to be 0.788. To C22G A57U A65C C66G belongs no more than 0.5; to U8A C66G, 0.582; to C49U U54C C66G, no more than 0.5. For C11A C22G C49G G68C A69C the value was no more than 0.5; for C4A G6A G52C A57C G63C, 0.537. For U13C C24U, the yeast fitness was determined as 1.01. To C30U G38C C61U belongs 0.542; to C4G U26A C30U, no more than 0.5; to G48U, 1.03.

As to U53A G68A, the yeast fitness was found to be 0.574. To G39A C55G G56A A69U A70G belongs no more than 0.5.

Turning to G10C C22U C60U C61A G63C A65U, the yeast fitness is no more than 0.5.

Consider G10A G44C A65C G67A, for which the yeast fitness was no more than 0.5. On to C49U, for which the yeast fitness came out at 0.995. As to C30U G68A A69C, the yeast fitness was determined as 0.544.

Regarding A15G U54A C61U, the yeast fitness stood at 0.57. To U2C G18A U28C A42C belongs no more than 0.5; to C4U G9A A57G, 0.61. To C11A A21U G41A G58A A65G belongs no more than 0.5; to C5U A14G U16A C30U, no more than 0.5. For the variant A15U G18A U35C G58A, the yeast fitness is no more than 0.5. To C5U C22U A37U G68U belongs no more than 0.5; to C27U C33A A40C, 0.574; to C49A G68C, 0.578. For U16A C24G U47C the value was 0.536; for U2C C11A A14C C22U A45U, no more than 0.5; for C4A G18A C22U G44C C46U C49U, no more than 0.5. On to C31A A65U C66A, for which the yeast fitness is no more than 0.5.

With A37C G38C C55U, the yeast fitness was no more than 0.5.

For the variant C5A U8C A21G A45C U47G G56C, the yeast fitness was no more than 0.5. For U3C U35G A57C A70C the value was no more than 0.5; for C11G A14G G17A G48C C62U C66G A70G, no more than 0.5; for G17A C29U A57G U59C, no more than 0.5. To C4A C31G A45G G50C G63A belongs no more than 0.5; to G38C A45G U59A, no more than 0.5; to C22U C30A U64A, 0.574. As for G10C A45C U59C, the yeast fitness was no more than 0.5.

For C22U U26A A40G G67C, the yeast fitness is no more than 0.5. With G56A G63C, the yeast fitness was determined as 0.818. With A20U A43C, the yeast fitness stood at 0.775. To C30A C46A G56A A69U belongs no more than 0.5; to U16A A37G A43G, no more than 0.5; to A36G G48A C49G, 0.63. As for C31A G51C C60U G67A, the yeast fitness was no more than 0.5.

On to U2C U26C C27G U28A A43U, for which the yeast fitness was no more than 0.5.

On to C4A G25C, for which the yeast fitness is 0.833.

As to U2G A20C G44A A45G, the yeast fitness was 0.712. For A42U C61A C62A G63A the value was 0.748; for U2C C27A C62A, 0.641; for C4G C46G, 0.854. With G18C A40G A42G G58C, the yeast fitness is no more than 0.5. To A14G C22A C27A C29U A42C A57U C60A belongs no more than 0.5. For G23A C33G the value was no more than 0.5; for C4U U32A A57C, no more than 0.5; for C33U A37U, 0.55.

For C4G G10C U26C C27G A37G G39A, the yeast fitness was no more than 0.5. For A21G C31U U35C C61U C66U, the yeast fitness is no more than 0.5. Regarding U28A G44A G50A A57G G68C, the yeast fitness was no more than 0.5. Turning to U2A C30U A57G, the yeast fitness is no more than 0.5. With A43G A45U, the yeast fitness turned out to be 1.01. For U2C A45G G56C the value was 0.575; for U2G C4U A40C, 0.627. For U3C C55A A65U the value was no more than 0.5. For C27A A57U the value was 0.737. For C27A A42U G67C, the yeast fitness was 0.613. Consider U3C G17C C29G C49G, for which the yeast fitness was 0.885. To A20G C22A C24U belongs 0.589; to U2G C49G G50C A70C, no more than 0.5.

With U13C U19A A21U C24A U54C U59C A69G, the yeast fitness is no more than 0.5. For A20C U26A C34G A36G C46G the value was no more than 0.5; for U2A A15U, 0.753; for C5A G52C G67U A69U, no more than 0.5. For G6A C66G the value was 0.683; for G12A G23C C49A A57C, no more than 0.5. Consider C30G G52C, for which the yeast fitness is 0.512.

On to G48A C60U A65U, for which the yeast fitness came out at 0.726. For C55U A57C the value was 0.584; for U13A A21C U54G, 0.557; for A21G C34G C61U, 0.722.

For G6A A21C, the yeast fitness amounted to 0.84. To U2G C4U C61A C62U A65U belongs 0.521; to G9A U32C A43G G52A C61G, 0.63.

For A21U G51A C66A, the yeast fitness is no more than 0.5. To A15G C33G G51A belongs 0.665; to G12C A15C A20U G38C G50C, no more than 0.5.

Turning to G18C A21G C66A, the yeast fitness was no more than 0.5. For U7G A15G C33G A69U the value was no more than 0.5. To G17A C24A C46A belongs 0.727. To C4U C24U C31A G56C belongs 0.63. Consider U7G A14G C22U G23A G38A C55A, for which the yeast fitness is no more than 0.5. For C31U C46A A69C the value was 0.757; for U2C U32A A65C, no more than 0.5. For A15U A20C G23A G50C the value was 0.577; for C5G C22U C27U G41C A57C, 0.542; for C31A A42C C46G G67A, 0.625. To C11G G12C A20C C24G G39C C60A belongs no more than 0.5. For G12A C29A C31G C60A, the yeast fitness was no more than 0.5. To U7C A21G C33G C60U belongs no more than 0.5; to U8G C22U C62U, 0.529. Turning to C49G G63A, the yeast fitness was 0.86. For A21C A65U G68C the value was no more than 0.5; for C27G A36G, 0.542; for C11G U28A A70U, no more than 0.5.

C55A G56C: the yeast fitness worked out at 0.522. For A40G G48A C66U, the yeast fitness worked out at 0.769. On to U2C U13C C22G U26A C31U A42C G50C, for which the yeast fitness is no more than 0.5. On to C4A G39C G41C, for which the yeast fitness was no more than 0.5.

With U16C C30A A37U, the yeast fitness was no more than 0.5.

C11A A43G U64A: the yeast fitness came to 0.601. To G10U C66U belongs 0.794; to C5G A14U C24U C55G A70U, no more than 0.5. For C11A A37U C49G C60G C62G the value was no more than 0.5; for G41C G63A, 0.852. Turning to U3G C66U A70U, the yeast fitness came to 0.534.

Turning to C31U G44C, the yeast fitness was 0.826. For A40G G67C the value was 0.956; for A20G C60A A70C, 0.556; for C4U C11U A45C G48A G56C, no more than 0.5.
